Laboratory results: ChEMBL document CHEMBL1135528, “Monocyclic human tachykinin NK-2 receptor antagonists as evolution of a potent bicyclic antagonist: QSAR and site-directed mutagenesis studies” (J Med Chem, 2002)
Substitutions are numbered along the chain they refer to. Activity calls are given as the source filed them. The rule behind the calls is not given here. Where a SMILES comes first, the peptide text is derived from it. Bridges are numbered along the chain shown (N, C = ends). [ ]: non-standard residue; d: D form. The star is where a group is joined. NH(β-GlcNAc) = CC(=O)N[C@@H]1[C@@H](O)[C@H](O)[C@@H](CO)O[C@H]1N*; Dap = NC[C@H](N)C(=O)O

Key:
[1] = test system: Substance-K receptor (Homo sapiens), P21452 [Y206F]; assay: Binding affinity against Y206F human neurokinin-2 receptor (hNK-2R) using [3H]nepadutant as a radioligand
Substance-K receptor (Homo sapiens), P21452 [Y206F], sequence (P21452 whole entry Y206F): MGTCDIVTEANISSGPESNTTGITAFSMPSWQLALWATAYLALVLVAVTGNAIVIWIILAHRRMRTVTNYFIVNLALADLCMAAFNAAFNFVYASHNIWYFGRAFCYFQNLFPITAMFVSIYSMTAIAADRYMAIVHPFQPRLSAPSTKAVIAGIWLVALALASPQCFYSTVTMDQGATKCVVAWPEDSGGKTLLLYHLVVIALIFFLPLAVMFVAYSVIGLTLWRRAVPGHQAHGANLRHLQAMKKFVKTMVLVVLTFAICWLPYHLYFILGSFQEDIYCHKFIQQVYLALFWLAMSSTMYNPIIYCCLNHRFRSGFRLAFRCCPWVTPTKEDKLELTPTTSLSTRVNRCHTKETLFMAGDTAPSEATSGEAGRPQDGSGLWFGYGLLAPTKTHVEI
Procedure, shortened: (§1)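 Membranes from cells stably transfected with wild-type or mutant hNK-2R, incubated with [3H]nepadutant for 60 min at 20 °C in 50 mM Tris-HCl pH 7.4 containing peptidase inhibitors, 150 mM NaCl, 5 mM MnCl2 and 1 g/L BSA. Competitors ranged 0.3 pM–10 μM. Nonspecific binding was defined with 1 mM unlabeled ligand. Bound label was collected by filtration and counted. Means from ≥3 duplicate experiments.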

[2] = molecular target: T1, Substance-K receptor (Homo sapiens) (UniProt P21452); assay: Binding affinity against wild type human Wild-type tachykinin receptor 2 (hNK-2R) using [3H]nepadutant as a radioligand; procedure, shortened: as §1
T1 sequence (whole entry): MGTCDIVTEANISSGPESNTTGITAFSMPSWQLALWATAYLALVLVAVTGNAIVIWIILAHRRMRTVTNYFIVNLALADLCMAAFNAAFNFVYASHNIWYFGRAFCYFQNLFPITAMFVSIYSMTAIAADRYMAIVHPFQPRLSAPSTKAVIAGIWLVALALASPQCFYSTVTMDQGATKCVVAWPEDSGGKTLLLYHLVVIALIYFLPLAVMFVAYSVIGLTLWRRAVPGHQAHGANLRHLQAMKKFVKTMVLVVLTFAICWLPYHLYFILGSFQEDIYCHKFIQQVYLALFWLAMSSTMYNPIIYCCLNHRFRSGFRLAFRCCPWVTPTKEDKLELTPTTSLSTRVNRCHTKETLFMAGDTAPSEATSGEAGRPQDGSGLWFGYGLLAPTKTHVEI

[3] = test system: Substance-K receptor (Homo sapiens), P21452 [Y289F]; assay: Binding affinity against Y289F human neurokinin-2 receptor (hNK-2R) using [3H]nepadutant as a radioligand; procedure, shortened: as §1
Substance-K receptor (Homo sapiens), P21452 [Y289F], sequence (P21452 whole entry Y289F): as the sequence (P21452 whole entry Y206F) above, with F206Y, Y289F counted along it

[4] = test system: Substance-K receptor (Homo sapiens), P21452 [Q166A]; assay: Binding affinity against Q166A human neurokinin-2 receptor (hNK-2R) using [3H]nepadutant as a radioligand; procedure, shortened: as §1
Substance-K receptor (Homo sapiens), P21452 [Q166A], sequence (P21452 whole entry Q166A): as the sequence (P21452 whole entry Y206F) above, with Q166A, F206Y counted along it

[5] = test system: Substance-K receptor (Homo sapiens), P21452 [H198A]; assay: Binding affinity against H198A human neurokinin-2 receptor (hNK-2R) using [3H]nepadutant as a radioligand; procedure, shortened: as §1
Substance-K receptor (Homo sapiens), P21452 [H198A], sequence (P21452 whole entry H198A): as the sequence (P21452 whole entry Y206F) above, with H198A, F206Y counted along it

[6] = molecular target: T1, Substance-K receptor (Homo sapiens); assay: Binding affinity against wild-type human Wild-type tachykinin receptor 2 (hNK-2R) using [125I]-NKA as a radioligand
[7] = test system: T2, Substance-K receptor (Homo sapiens), P21452 [W263A]; assay: Binding affinity against W263A human neurokinin-2 receptor (hNK-2R) using [3H]SR-48,968 as a radioligand
T2 sequence (whole entry): T1 sequence (whole entry) with W263A
Procedure, shortened: (§2)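 Radioligand [3H]SR48968 was incubated for 30 min at 20 °C with membranes from stably transfected wild-type or mutant hNK-2R cells, in Tris-HCl 50 mM pH 7.4 buffer with protease inhibitors, NaCl, MnCl2 and BSA. Test ligands ranged 0.3 pM–10 μM, with nonspecific binding in 1 mM unlabeled ligand. Filtration through PEI-soaked filters was followed by scintillation counting. pKi was derived by curve fitting, duplicate determinations.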

[8] = test system: Substance-K receptor (Homo sapiens), P21452 [Y269A]; assay: Binding affinity against Y269A human neurokinin-2 receptor (hNK-2R) using [3H]nepadutant as a radioligand; procedure, shortened: as §1
Substance-K receptor (Homo sapiens), P21452 [Y269A], sequence (P21452 whole entry Y269A): as the sequence (P21452 whole entry Y206F) above, with F206Y, Y269A counted along it

[9] = test system: Substance-K receptor (Homo sapiens), P21452 [N110A]; assay: Binding affinity against N110A human neurokinin-2 receptor (hNK-2R) using [3H]nepadutant as a radioligand; UB is Undetectable Binding; procedure, shortened: as §1
Substance-K receptor (Homo sapiens), P21452 [N110A], sequence (P21452 whole entry N110A): as the sequence (P21452 whole entry Y206F) above, with N110A, F206Y counted along it

[10] = test system: Substance-K receptor (Homo sapiens), P21452 [Y269F]; assay: Binding affinity against Y269F human neurokinin-2 receptor (hNK-2R) using [3H]nepadutant as a radioligand; procedure, shortened: as §1
Substance-K receptor (Homo sapiens), P21452 [Y269F], sequence (P21452 whole entry Y269F): as the sequence (P21452 whole entry Y206F) above, with F206Y, Y269F counted along it

[11] = test system: T3, Substance-K receptor (Homo sapiens), P21452 [C167A]; assay: Binding affinity against C167A human neurokinin-2 receptor (hNK-2R) using [3H]SR-48,968 as a radioligand; procedure, shortened: as §2
T3 sequence (whole entry): T1 sequence (whole entry) with C167A

[12] = test system: T2, Substance-K receptor (Homo sapiens), P21452 [W263A]; assay: Binding affinity against W263A human neurokinin-2 receptor (hNK-2R) using [3H]nepadutant as a radioligand; UB is Undetectable Binding; procedure, shortened: as §1
[13] = test system: T4, Substance-K receptor (Homo sapiens), P21452 [Y266F]
T4 sequence (whole entry): T1 sequence (whole entry) with Y266F

[14] = test system: Substance-K receptor (Homo sapiens), P21452 [F168A]; assay: Binding affinity against F168A human neurokinin-2 receptor (hNK-2R) using [3H]-nepadutant as a radioligand; procedure, shortened: as §1
Substance-K receptor (Homo sapiens), P21452 [F168A], sequence (P21452 whole entry F168A): as the sequence (P21452 whole entry Y206F) above, with F168A, F206Y counted along it

[15] = test system: Substance-K receptor (Homo sapiens), P21452 [F112A]; assay: Binding affinity against F112A human neurokinin-2 receptor (hNK-2R) using [3H]nepadutant as a radioligand; procedure, shortened: as §1
Substance-K receptor (Homo sapiens), P21452 [F112A], sequence (P21452 whole entry F112A): as the sequence (P21452 whole entry Y206F) above, with F112A, F206Y counted along it

KD/Ki [1]: 1.1 nM | KD/Ki [2]: 4 nM | KD/Ki [3]: 2.9 nM | KD/Ki [4]: 3.5 nM | KD/Ki [5]: 11.5 nM | KD/Ki [6]: 2.4 nM | KD/Ki [7]: 502 nM | KD/Ki [8]: 19 nM | UB [9]: inactive | KD/Ki [10]: 1.7 nM | KD/Ki [11]: > 10000 nM | UB [12]: inactive | KD/Ki [13]: 16.3 nM | KD/Ki [14]: 4.1 nM | KD/Ki [15]: 22.1 nM
SMILES: CC(=O)N[C@@H]1[C@@H](O)[C@H](O)[C@@H](CO)O[C@H]1NC(=O)C[C@@H]1NC(=O)[C@H](CC(C)C)NC(=O)[C@@H]2CNC(=O)C[C@H](NC1=O)C(=O)N[C@@H](Cc1c[nH]c3ccccc13)C(=O)N[C@@H](Cc1ccccc1)C(=O)N2 (cyclo(D(NH(β-GlcNAc))DWF[Dap]L); lactam 2-5)
